Reference: ChEMBL document CHEMBL4033799, “Stable and Long-Lasting, Novel Bicyclic Peptide Plasma Kallikrein Inhibitors for the Treatment of Diabetic Macular Edema” (J Med Chem, 2018)
Values belong to the compound of their own block, whether it stands above or below them. *1 amine or outer side, *2 acyl side, *3 side chain or, on linkers, in order; H or OH if unused. Where a SMILES comes first, the peptide text is derived from it. Bridges are numbered along the chain shown (N, C = ends). Roman numbers before positions name the chains, in order. [ ]: non-standard residue; d: D form. ξ: configuration not given here. X1 = CC(=O)N[C@@H](CSCc1cc(C[*:1])cc(C[*:2])c1)C(=O)O; TBMB = c1c(C[*:1])cc(C[*:3])cc1C[*:2]; hArg = N=C(N)NCCCC[C@H](N)C(=O)O; ξAze = O=C(O)C1CCN1

What was measured:
[1] = Inhibition of rabbit plasma kallikrein using fluorogenic H-Pro-Phe-Arg-AMC peptide as substrate preincubated for 15 mins followed by substrate addition measured by fluorescence-based assay; design: species or system Oryctolagus cuniculus; conditions: read-out: Ki(app)
How it was run: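 Assays ran at 25 °C in 50 mM Tris-HCl, 250 mM NaCl, 1.5 μM BSA, pH 7.5. PKal (nominal 1–2 nM) was preincubated 15 min with serially diluted peptide. […] Human PKal was purified from plasma; rat PKal was made in-house or bought; other species were purified in-house from kaolin-activated plasma.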

Plasma kallikrein [2] = molecular target: Plasma kallikrein (Homo sapiens, UniProt P03952); experiment: Inhibition of human plasma kallikrein using fluorogenic H-Pro-Phe-Arg-AMC peptide as substrate preincubated for 15 mins followed by substrate addition measured by fluorescence-based assay; conditions: read-out: Ki(app)
Chain of Plasma kallikrein (Homo sapiens, UniProt P03952) (P03952 20-390 limits assumed): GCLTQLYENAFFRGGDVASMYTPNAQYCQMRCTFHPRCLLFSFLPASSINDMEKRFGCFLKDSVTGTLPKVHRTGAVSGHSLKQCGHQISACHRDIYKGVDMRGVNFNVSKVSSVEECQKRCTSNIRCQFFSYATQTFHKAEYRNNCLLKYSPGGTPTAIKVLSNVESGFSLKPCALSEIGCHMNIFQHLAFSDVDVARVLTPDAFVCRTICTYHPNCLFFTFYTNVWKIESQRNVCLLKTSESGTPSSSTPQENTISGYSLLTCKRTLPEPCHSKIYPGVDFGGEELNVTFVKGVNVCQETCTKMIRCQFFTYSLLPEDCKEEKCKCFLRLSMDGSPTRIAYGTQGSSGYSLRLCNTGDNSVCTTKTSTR
Chain of Plasma kallikrein (Homo sapiens, UniProt P03952) (P03952 391-638 limits assumed): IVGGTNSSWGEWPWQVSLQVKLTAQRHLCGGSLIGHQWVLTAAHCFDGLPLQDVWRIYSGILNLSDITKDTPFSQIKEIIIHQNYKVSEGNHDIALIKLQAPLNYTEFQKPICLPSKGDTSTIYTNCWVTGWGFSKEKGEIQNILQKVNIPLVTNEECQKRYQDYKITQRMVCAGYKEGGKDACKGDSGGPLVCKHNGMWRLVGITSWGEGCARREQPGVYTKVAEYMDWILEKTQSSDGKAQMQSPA

(UniProt A0A8D1M4K5) = experiment: Inhibition of pig plasma kallikrein using fluorogenic H-Pro-Phe-Arg-AMC peptide as substrate preincubated for 15 mins followed by substrate addition measured by fluorescence-based assay; design: species or system Sus scrofa; conditions: read-out: Ki(app)
Plasma kallikrein [3] = molecular target: Plasma kallikrein (Rattus norvegicus, UniProt P14272); experiment: Inhibition of recombinant Sprague-Dawley rat plasma kallikrein using fluorogenic H-Pro-Phe-Arg-AMC peptide as substrate preincubated for 15 mins followed by substrate addition measured by fluorescence-based assay; conditions: read-out: Ki(app)
Chain of Plasma kallikrein (Rattus norvegicus, UniProt P14272) (P14272 20-390 limits assumed): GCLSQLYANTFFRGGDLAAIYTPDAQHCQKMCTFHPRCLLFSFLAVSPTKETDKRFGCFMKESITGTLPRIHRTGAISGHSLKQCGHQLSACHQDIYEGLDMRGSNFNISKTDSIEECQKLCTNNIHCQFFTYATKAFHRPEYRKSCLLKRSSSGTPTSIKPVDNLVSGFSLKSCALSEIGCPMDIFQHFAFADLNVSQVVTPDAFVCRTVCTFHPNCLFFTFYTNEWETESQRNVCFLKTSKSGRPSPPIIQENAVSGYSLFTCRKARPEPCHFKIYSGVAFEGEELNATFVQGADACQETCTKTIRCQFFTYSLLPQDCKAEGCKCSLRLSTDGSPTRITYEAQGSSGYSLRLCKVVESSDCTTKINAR
Chain of Plasma kallikrein (Rattus norvegicus, UniProt P14272) (P14272 391-638 limits assumed): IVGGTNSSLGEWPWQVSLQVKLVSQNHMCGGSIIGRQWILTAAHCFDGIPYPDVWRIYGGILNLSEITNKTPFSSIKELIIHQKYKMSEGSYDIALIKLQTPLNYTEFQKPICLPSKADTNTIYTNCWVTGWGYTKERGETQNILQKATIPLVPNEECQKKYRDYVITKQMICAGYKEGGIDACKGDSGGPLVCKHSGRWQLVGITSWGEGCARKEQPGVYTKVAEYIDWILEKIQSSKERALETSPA

[4] = Aqueous solubility of the compound in buffer; assay type: physicochemical
Plasma [5] = experiment: (§1) Drug level in human plasma treated with (3S,6S,9R,12S,15S,18S,21S,24S,27R)-15-((1H-imidazol-5-yl)methyl)-1-((S)-1-((S)-2-((S)-2-((R)-2-acetamido-3-mercaptopropanamido)-3-hydroxypropanamido)-3-(1H-indol-3-yl)propanoyl)pyrrolidin-2-yl)-18-(3-amino-3-oxopropyl)-21-(carboxymethyl)-6-(3-guanidinopropyl)-12,24-diisobutyl-9,27-bis(mercaptomethyl)-3-methyl-1,4,7,10,13,16,19,22,25-nonaoxo-2,5,8,11,14,17,20,23,26-nonaazaoctacosan-28-oic acid at 50 uM after 18 hrs by MALDI-TOF analysis; assay type: ADME, cell-free
How it was run: (§2)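 Peptide from a 1 mM DMSO stock was diluted to 50 μM in citrated mouse, rat or human plasma and incubated at 37 °C for up to 2 days. Samples taken at time points were quenched in 1:1 acetonitrile/methanol and centrifuged. The supernatant was mixed with ammonium bicarbonate in acetonitrile/water, and parent peptide and metabolites were detected by MALDI-TOF.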

Plasma [6] = experiment: as §1, with “rat” for “human”; assay type: ADME, cell-free; how it was run: as §2

Ki [1]: 84 nM
Ki (Plasma kallikrein [2]): 0.39 nM
Ki ((UniProt A0A8D1M4K5)): 22 nM
Ki (Plasma kallikrein [3]): 11 nM
SMILES: CC(=O)N[C@H]1CSCc2cc3cc(c2)CSC[C@H](NC(=O)[C@H](CCCNC(=N)N)NC(=O)[C@H](Cc2ccc(O)cc2)NC(=O)[C@@H]2CCCN2C(=O)[C@H](Cc2ccccc2)NC(=O)[C@H](CO)NC1=O)C(=O)N[C@@H](CC(C)C)C(=O)N[C@@H](Cc1cnc[nH]1)C(=O)N[C@@H](CCC(N)=O)C(=O)N[C@@H](CC(=O)O)C(=O)N[C@@H](CC(C)C)C(=O)N[C@H](C(=O)O)CSC3 (Ac-CSFPYRCLHQDLC-OH; linker 1-7-13 via TBMB)

solubility [4]: Insoluble
SMILES: CC[C@H](C)[C@@H]1NC(=O)[C@H](CC(=O)O)NC(=O)[C@@H]2CCCN2C(=O)[C@H](Cc2ccc(O)cc2)NC(=O)[C@H](Cc2ccc(O)cc2)NC(=O)[C@H](C(C)C)NC(=O)[C@@H]2CSCc3cc(cc(c3)CSC[C@@H](C(=O)N[C@@H](C)C(=O)O)NC1=O)CSC[C@H](NC(=O)[C@H](C)N)C(=O)N[C@@H](CO)C(=O)N[C@@H](Cc1ccccc1)C(=O)N1CCC[C@H]1C(=O)N[C@@H](Cc1ccc(O)cc1)C(=O)N[C@@H](CCCNC(=N)N)C(=O)N2 (H-ACSFPYRCVYYPDICA-OH; linker 2-8-15 via TBMB)

Drug metabolism (Plasma [5]): Metabolite_Detected
SMILES: CC(=O)N[C@@H](CSCc1cc2cc(c1)CSC[C@H](N)C(=O)N[C@@H](CC(C)C)C(=O)N[C@@H](Cc1cnc[nH]1)C(=O)N[C@@H](CCC(N)=O)C(=O)N[C@@H](CC(=O)O)C(=O)N[C@@H](CC(C)C)C(=O)N[C@H](C(=O)O)CSC2)C(=O)N[C@@H](CO)C(=O)N[C@@H](Cc1c[nH]c2ccccc12)C(=O)N1CCC[C@H]1C(=O)N[C@@H](C)C(=O)O (I: H-CLHQDLC-OH / II: Ac-CSWPA-OH; linker I:1-I:7-II:1 via TBMB)

Ki (Plasma kallikrein [2]): 0.21 nM
SMILES: CC(=O)N[C@H]1CSCc2cc3cc(c2)CSC[C@H](NC(=O)[C@H](CCCCNC(=N)N)NC(=O)[C@H](Cc2ccc(O)cc2)NC(=O)C2CCN2C(=O)[C@H](Cc2ccccc2)NC(=O)[C@H](CO)NC1=O)C(=O)N[C@@H](CC(C)C)C(=O)N[C@@H](Cc1cnc[nH]1)C(=O)N[C@@H](CCC(N)=O)C(=O)N[C@@H](CC(=O)O)C(=O)N[C@@H](CC(C)C)C(=O)N[C@H](C(=O)O)CSC3 (stereo partly drawn) (Ac-CSF[ξAze]Y[hArg]CLHQDLC-OH; linker 1-7-13 via TBMB)

Drug metabolism (Plasma [6]): Metabolite_Detected
SMILES: CC(=O)N[C@H]1CSCc2cc(CSC[C@H](NC(=O)[C@H](CC(C)C)NC(=O)[C@@H](N)CC(=O)O)C(=O)O)cc(c2)CSC[C@@H](C(=O)N[C@@H](CC(C)C)C(=O)O)NC(=O)[C@H](CCCNC(=N)N)NC(=O)[C@H](C)NC(=O)[C@@H]2CCCN2C(=O)[C@H](Cc2c[nH]c3ccccc23)NC(=O)[C@H](CO)NC1=O

Ki (Plasma kallikrein [2]): 0.14 nM
SMILES: CC(=O)N[C@H]1CSCc2cc3cc(c2)CSC[C@H](NC(=O)[C@H](CCCCNC(=N)N)NC(=O)[C@H](C)NC(=O)C2CCN2C(=O)[C@H](Cc2c[nH]c4ccccc24)NC(=O)[C@H](CO)NC1=O)C(=O)N[C@@H](CC(C)C)C(=O)N[C@@H](Cc1cnc[nH]1)C(=O)N[C@@H](CCC(N)=O)C(=O)N[C@@H](CC(=O)O)C(=O)N[C@@H](CC(C)C)C(=O)N[C@H](C(=O)O)CSC3 (stereo partly drawn) (Ac-CSW[ξAze]A[hArg]CLHQDLC-OH; linker 1-7-13 via TBMB)

Ki (Plasma kallikrein [2]): 0.06 nM
SMILES: CC(=O)N[C@H]1CSCc2cc3cc(c2)CSC[C@H](NC(=O)[C@H](CCCNC(=N)N)NC(=O)[C@H](C)NC(=O)C2CCN2C(=O)[C@H](Cc2c[nH]c4ccccc24)NC(=O)[C@H](CO)NC1=O)C(=O)N[C@@H](CC(C)C)C(=O)N[C@@H](Cc1cnc[nH]1)C(=O)N[C@@H](CCC(N)=O)C(=O)N[C@@H](CC(=O)O)C(=O)N[C@@H](CC(C)C)C(=O)N[C@H](C(=O)O)CSC3 (stereo partly drawn) (Ac-CSW[ξAze]ARCLHQDLC-OH; linker 1-7-13 via TBMB)

Drug metabolism (Plasma [5]): Metabolite_Detected
SMILES: CC(=O)N[C@@H](CSCc1cc2cc(c1)CSC[C@H](N)C(=O)N[C@@H](CC(C)C)C(=O)N[C@@H](Cc1cnc[nH]1)C(=O)N[C@@H](CCC(N)=O)C(=O)N[C@@H](CC(=O)O)C(=O)N[C@@H](CC(C)C)C(=O)N[C@H](C(=O)O)CSC2)C(=O)N[C@@H](CO)C(=O)O

Ki (Plasma kallikrein [2]): 0.44 nM
SMILES: CC[C@H](C)[C@@H]1NC(=O)[C@H](CC(=O)O)NC(=O)[C@@H]2CCCN2C(=O)[C@H](Cc2ccc(O)cc2)NC(=O)[C@H](Cc2ccc(O)cc2)NC(=O)[C@H](C(C)C)NC(=O)[C@@H]2CSCc3cc(cc(c3)CSC[C@@H](C(=O)N[C@@H](C)C(=O)O)NC1=O)CSC[C@H](NC(=O)[C@H](C)N)C(=O)N[C@@H](CC(N)=O)C(=O)N[C@@H](CC(N)=O)C(=O)N[C@@H](Cc1ccccc1)C(=O)N1CCC[C@H]1C(=O)N[C@@H](Cc1ccccc1)C(=O)N[C@@H](CCCNC(=N)N)C(=O)N2 (H-ACNNFPFRCVYYPDICA-OH; linker 2-9-16 via TBMB)

Drug metabolism (Plasma [6]): Metabolite_Detected
SMILES: CC(=O)N[C@H]1CSCc2cc(cc(CSC[C@H](NC(=O)[C@H](CC(C)C)NC(=O)[C@H](CC(=O)O)NC(=O)[C@H](CCC(N)=O)NC(=O)[C@@H](N)Cc3cnc[nH]3)C(=O)O)c2)CSC[C@@H](C(=O)O)NC(=O)[C@H](CCCNC(=N)N)NC(=O)[C@H](C)NC(=O)[C@@H]2CCCN2C(=O)[C@H](Cc2c[nH]c3ccccc23)NC(=O)[C@H](CO)NC1=O (I: Ac-CSWPARC-OH / II: H-HQDLC-OH; linker I:1-I:7-II:5 via TBMB)

Drug metabolism (Plasma [5]): Metabolite_Detected
SMILES: CC(=O)N[C@@H](CSCc1cc2cc(c1)CSC[C@H](N)C(=O)N[C@@H](CC(C)C)C(=O)N[C@@H](Cc1cnc[nH]1)C(=O)N[C@@H](CCC(N)=O)C(=O)N[C@@H](CC(=O)O)C(=O)N[C@@H](CC(C)C)C(=O)N[C@H](C(=O)O)CSC2)C(=O)O (H-CLHQDLC-OH; linker 1-7 via X1)

Drug metabolism (Plasma [6]): Metabolite_Detected
SMILES: CC(=O)N[C@H]1CSCc2cc(cc(CSC[C@H](NC(=O)[C@H](CC(C)C)NC(=O)[C@@H](N)CC(=O)O)C(=O)O)c2)CSC[C@@H](C(=O)O)NC(=O)[C@H](CCCNC(=N)N)NC(=O)[C@H](C)NC(=O)[C@@H]2CCCN2C(=O)[C@H](Cc2c[nH]c3ccccc23)NC(=O)[C@H](CO)NC1=O

Ki (Plasma kallikrein [2]): 1.3 nM
SMILES: CC(=O)N[C@H]1CSCc2cc3cc(c2)CSC[C@H](NC(=O)[C@H](CCCNC(=N)N)NC(=O)[C@H](Cc2ccc(O)cc2)NC(=O)[C@@H]2CCCN2C(=O)[C@H](Cc2ccccc2)NC(=O)[C@H](CO)NC1=O)C(=O)N[C@@H](C)CN[C@@H](Cc1cnc[nH]1)C(=O)N[C@@H](CCC(N)=O)C(=O)N[C@@H](CC(=O)O)C(=O)N[C@@H](CC(C)C)C(=O)N[C@H](C(=O)O)CSC3

Ki (Plasma kallikrein [2]): 0.07 nM
Ki (Plasma kallikrein [3]): 0.9 nM
SMILES: CC(C)C[C@@H]1NC(=O)[C@H](CC(=O)O)NC(=O)[C@H](CCC(N)=O)NC(=O)[C@H](Cc2cnc[nH]2)NC(=O)[C@H](CC(C)C)NC(=O)[C@@H]2CSCc3cc(cc(c3)CSC[C@@H](C(=O)N[C@@H](C)C(=O)O)NC1=O)CSC[C@H](NC(=O)[C@H](C)N)C(=O)N[C@@H](CO)C(=O)N[C@@H](Cc1c[nH]c3ccccc13)C(=O)N1CCC[C@H]1C(=O)N[C@@H](C)C(=O)N[C@@H](CCCNC(=N)N)C(=O)N2 (H-ACSWPARCLHQDLCA-OH; linker 2-8-14 via TBMB)
